Measurements reported in ChEMBL document CHEMBL5724801, “EUbOPEN Chemogenomics Library - Multiplex” (2024).
Where “and” joins values, the source holds several entries; their conditions need not be identical. Equal values may be shown once.

Test system: Fibroblast
Test: Multiplex assay against human fibroblast
Format: toxicity, cell-based
Outline: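 Phenotypes for tubulin, mitochondrial mass and membrane permeability are expressed as per cents of healthy-nucleus cells. Cells were stained live at seeding with Hoechst33342, BioTracker Green Microtubule Cytoskeleton Dye, MitoTracker Red and Annexin V Alexa Fluor 680, then imaged after compound addition on a CQ1 microscope at 37°C and 5% CO2. Machine-learning gating in CellPathfinder separated Hoechst high-intensity objects from normal cells, divided normal cells by nuclear state (healthy, pyknosed, fragmented) and divided pyknosed cells into mitotic or apoptotic.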

[1] = 12 h, 1 µM, compound concentration 1 uM
[2] = 12 h, 10 µM, compound concentration 10 uM
[3] = 24 h, 1 µM, compound concentration 1 uM
[4] = 24 h, 10 µM, compound concentration 10 uM
[5] = 48 h, 1 µM, compound concentration 1 uM
[6] = 48 h, 10 µM, compound concentration 10 uM

For `COC(=O)C1=C(C)NC(C)=C(C(=O)OC(C)C)C1c1cccc2nonc12` (stereo not drawn) [ISRADIPINE], the “Population Apoptotic (%)” value [1] was 16.67% and 18.92%, the “Population Fragmented Nuclei (%)” value [1] was 8.07% and 3.38% and the “Population Healthy Nuclei (%)” value [1] was 65.84% and 81.01%. The “Population Hoechst High Intensity Objects (%)” value [1] was 0%, the “Population Membrane Permeable-Phenotype (%)” value [1] was 3.77% and 3.12% and the “Population Mitochondria Different-Phenotype (%)” value [1] was 7.55% and 11.98%. For the same molecule, the “Population Mitotic Cells (%)” value [1] was 83.33% and 81.08%, the “Population Normal (%)” value [1] was 100% and the “Population Pyknosed Nuclei (%)” value [1] was 26.09% and 15.61%. For the same molecule, the “Population Tubulin-Different-Phenotype (%)” value [1] was 15.09% and 16.15%, the “Total Cell Count” value [1] was 161 and 237 and the “Population Fragmented Nuclei (%)” value [2] was 12.61% and 3.08%. For the same molecule, the “Population Healthy Nuclei (%)” value [2] was 63.04% and 75.33%, the “Population Hoechst High Intensity Objects (%)” value [2] was 0% and the “Population Membrane Permeable-Phenotype (%)” value [2] was 5.52% and 7.02%. For the same molecule, the “Population Mitochondria Different-Phenotype (%)” value [2] was 17.24% and 19.3%, the “Population Mitotic Cells (%)” value [2] was 94.64% and 77.55% and the “Population Normal (%)” value [2] was 100%. The “Population Pyknosed Nuclei (%)” value [2] was 24.35% and 21.59%, the “Population Tubulin-Different-Phenotype (%)” value [2] was 40% and 48.54% and the “Total Cell Count” value [2] was 230 and 227. The “Population Apoptotic (%)” value [3] was 18.52% and 21.74%, the “Population Fragmented Nuclei (%)” value [3] was 12.43% and 8.5% and the “Population Healthy Nuclei (%)” value [3] was 72.97% and 82.19%. For the same molecule, the “Population Hoechst High Intensity Objects (%)” value [3] was 0%, the “Population Membrane Permeable-Phenotype (%)” value [3] was 5.93% and 2.46% and the “Population Mitochondria Different-Phenotype (%)” value [3] was 1.48% and 4.93%. The “Population Mitotic Cells (%)” value [3] was 81.48% and 78.26%, the “Population Normal (%)” value [3] was 100% and the “Population Pyknosed Nuclei (%)” value [3] was 14.59% and 9.31%. The “Population Tubulin-Different-Phenotype (%)” value [3] was 12.59% and 16.26%, the “Total Cell Count” value [3] was 185 and 247 and the “Population Fragmented Nuclei (%)” value [4] was 9.72% and 2.69%. The “Population Healthy Nuclei (%)” value [4] was 68.83% and 76.23%, the “Population Hoechst High Intensity Objects (%)” value [4] was 0% and the “Population Membrane Permeable-Phenotype (%)” value [4] was 4.12%. For the same molecule, the “Population Mitochondria Different-Phenotype (%)” value [4] was 8.82% and 15.88%, the “Population Mitotic Cells (%)” value [4] was 98.11% and 80.85% and the “Population Normal (%)” value [4] was 100%. For the same molecule, the “Population Pyknosed Nuclei (%)” value [4] was 21.46% and 21.08%, the “Population Tubulin-Different-Phenotype (%)” value [4] was 39.41% and 47.06% and the “Total Cell Count” value [4] was 247 and 223. The “Population Apoptotic (%)” value [5] was 30% and 23.53%, the “Population Fragmented Nuclei (%)” value [5] was 7.14% and 6.07% and the “Population Healthy Nuclei (%)” value [5] was 81.87% and 87.04%. The “Population Hoechst High Intensity Objects (%)” value [5] was 0%, the “Population Membrane Permeable-Phenotype (%)” value [5] was 2.01% and 1.4% and the “Population Mitotic Cells (%)” value [5] was 70% and 76.47%. For the same molecule, the “Population Normal (%)” value [5] was 100%, the “Population Pyknosed Nuclei (%)” value [5] was 10.99% and 6.88% and the “Population Tubulin-Different-Phenotype (%)” value [5] was 10.07% and 17.21%. For the same molecule, the “Total Cell Count” value [5] was 182 and 247, the “Population Apoptotic (%)” value [6] was 33.33% and 50% and the “Population Fragmented Nuclei (%)” value [6] was 9.58% and 5.05%. For the same molecule, the “Population Healthy Nuclei (%)” value [6] was 85.42% and 89.45%, the “Population Hoechst High Intensity Objects (%)” value [6] was 0% and the “Population Membrane Permeable-Phenotype (%)” value [6] was 1.46% and 8.72%. For the same molecule, the “Population Mitochondria Different-Phenotype (%)” value [6] was 14.63% and 8.72%, the “Population Mitotic Cells (%)” value [6] was 66.67% and 50% and the “Population Normal (%)” value [6] was 100%. The “Population Pyknosed Nuclei (%)” value [6] was 5% and 5.5%, the “Population Tubulin-Different-Phenotype (%)” value [6] was 24.39% and 55.38% and the “Total Cell Count” value [6] was 240 and 218.
